# Laboratory results taken from ChEMBL document CHEMBL1142895, “Discovery of a new insecticide lead by optimizing a target-diverse scaffold: tetrazolinone derivatives” (2007).
# The source made the active and inactive calls. The calls are words filed in the database; no cut-off is given here.
# Experiments:
# Triticum aestivum [1] = assay: Inhibition of stem growth of Triticum aestivum at 100 mg/L; assay type: functional
# How it was run: (§1)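 Seeds of each species were grown in Petri dishes with 10 seeds per dish, at 28 °C, 70–80% RH, 16:8 h light:dark photoperiod and 3000 lx light for 5 days. Root and stem lengths were measured for the 10 seeds and averaged. Each test and its controls were run in three replicates, and the data were given probit analysis.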
# Triticum aestivum [2] = assay: Inhibition of root growth of Triticum aestivum at 100 mg/L; assay type: functional; how it was run: as §1
# Echinochloa crus-galli [3] = assay: Inhibition of stem growth of Echinochloa crus-galli at 100 mg/L; assay type: functional; how it was run: as §1
# Echinochloa crus-galli [4] = assay: Inhibition of root growth of Echinochloa crus-galli at 100 mg/L; assay type: functional; how it was run: as §1
# Sorghum bicolor [5] = assay: Inhibition of stem growth of Sorghum bicolor at 100 mg/L; assay type: functional; how it was run: as §1
# Sorghum bicolor [6] = assay: Inhibition of root growth of Sorghum bicolor at 100 mg/L; assay type: functional; how it was run: as §1
# [7] = system: Brassica rapa subsp. oleifera; assay: Inhibition of stem growth of Brassica campestris at 100 mg/L; assay type: functional; how it was run: as §1
# [8] = system: Brassica rapa subsp. oleifera; assay: Inhibition of root growth of Brassica campestris at 100 mg/L; assay type: functional; how it was run: as §1
# Radish [9] = assay: Inhibition of stem growth of Raphanus sativus at 100 mg/L; assay type: functional; how it was run: as §1
# Radish [10] = assay: Inhibition of root growth of Raphanus sativus at 100 mg/L; assay type: functional; how it was run: as §1
# Cucumis sativus [11] = assay: Inhibition of stem growth of Cucumis sativus at 100 mg/L; assay type: functional; how it was run: as §1
# Cucumis sativus [12] = assay: Inhibition of root growth of Cucumis sativus at 100 mg/L; assay type: functional; how it was run: as §1
# Aphis = assay: Insecticidal activity against Aphis medicagini at 250 mg/L; assay type: functional
# How it was run: (§2)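 Groups of 10 of each species were placed in glass Petri dishes and sprayed with test solution using a Potter sprayer. After air-drying, they were held under normal rearing conditions. Mortality at 72 h was taken from the number and size of live larvae relative to untreated controls.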
# Triticum aestivum [13] = assay: Herbicidal activity against Triticum aestivum at 450 g ai/ha in greenhouse in vivo test; assay type: functional, organism-based
# Echinochloa crus-galli [14] = assay: Herbicidal activity against Echinochloa crus-galli at 450 g ai/ha in greenhouse in vivo test; assay type: functional, organism-based
# Sorghum bicolor [15] = assay: Herbicidal activity against Sorghum bicolor at 450 g ai/ha in greenhouse in vivo test; assay type: functional, organism-based
# [16] = system: Brassica rapa subsp. oleifera; assay: Herbicidal activity against Brassica campestris at 450 g ai/ha in greenhouse in vivo test; assay type: functional, organism-based
# Radish [17] = assay: Herbicidal activity against Raphanus sativus at 450 g ai/ha in greenhouse in vivo test; assay type: functional, organism-based
# Cucumis sativus [18] = assay: Herbicidal activity against Cucumis sativus at 450 g ai/ha in greenhouse in vivo test; assay type: functional, organism-based
# Tetranychus cinnabarinus = assay: Insecticidal activity against Tetranychus cinnabarinus at 250 mg/L; assay type: functional; how it was run: as §2
SMILES,inhibition at 100 µg/mL (Triticum aestivum [1]),inhibition at 100 µg/mL (Triticum aestivum [2]),inhibition at 100 µg/mL (Echinochloa crus-galli [3]),inhibition at 100 µg/mL (Echinochloa crus-galli [4]),inhibition at 100 µg/mL (Sorghum bicolor [5]),inhibition at 100 µg/mL (Sorghum bicolor [6]),inhibition at 100 µg/mL [7],inhibition at 100 µg/mL [8],inhibition at 100 µg/mL (Radish [9]),inhibition at 100 µg/mL (Radish [10]),inhibition at 100 µg/mL (Cucumis sativus [11]),inhibition at 100 µg/mL (Cucumis sativus [12]),Activity (Aphis),Activity (Triticum aestivum [13]),Activity (Echinochloa crus-galli [14]),Activity (Sorghum bicolor [15]),Activity [16],Activity (Radish [17]),Activity (Cucumis sativus [18]),Activity (Tetranychus cinnabarinus)
CCSc1nnc(Cn2nnn(-c3ccc(Cl)cc3)c2=O)s1,40%,50%,70%,60%,60%,70%,60%,60%,40%,50%,30%,0%,82.5%,inactive,inactive,inactive,inactive,inactive,inactive,5.7%
CO/C=C\C(C(=O)OC)c1ccccc1CSc1nnc(Cn2nnn(-c3ccc(Cl)cc3)c2=O)s1 (stereo not given),40%,0%,0%,30%,0%,60%,30%,30%,30%,60%,30%,30%,2.9%,inactive,inactive,inactive,inactive,inactive,inactive,0%
CCCSc1nnc(Cn2nnn(-c3ccc(Cl)cc3)c2=O)s1,70%,70%,80%,80%,0%,80%,60%,70%,70%,70%,70%,50%,0%,inactive,inactive,inactive,inactive,inactive,inactive,0%
CCOC(=O)C(C)n1nnn(-c2ccc(Cl)cc2)c1=O (stereo not given),70%,80%,0%,0%,40%,95%,0%,0%,50%,70%,0%,0%,0%,inactive,inactive,inactive,inactive,inactive,inactive,97.1%
O=c1n(Cc2ccc(Br)cc2)nnn1-c1ccc(Cl)cc1,30%,0%,0%,0%,0%,0%,0%,0%,0%,0%,0%,0%,13.3%,inactive,inactive,inactive,inactive,inactive,inactive,0%
CSc1nnc(Cn2nnn(-c3ccc(Cl)cc3)c2=O)s1,50%,60%,0%,30%,40%,60%,70%,0%,50%,50%,60%,40%,5.7%,inactive,inactive,inactive,inactive,inactive,inactive,0%
O=c1n(Cc2cccc(F)c2)nnn1-c1ccc(Cl)cc1,40%,40%,0%,70%,0%,0%,0%,0%,0%,0%,30%,50%,0%,inactive,inactive,inactive,inactive,inactive,inactive,5.7%
C=CCSc1nnc(Cn2nnn(-c3ccc(Cl)cc3)c2=O)o1,0%,0%,0%,0%,0%,0%,70%,80%,60%,60%,50%,60%,5%,inactive,inactive,inactive,inactive,inactive,inactive,96.8%
Cc1cccc(Cn2nnn(-c3ccc(Cl)cc3)c2=O)c1,0%,0%,0%,0%,0%,0%,90%,80%,70%,80%,0%,0%,8.3%,inactive,inactive,inactive,inactive,inactive,inactive,4.3%
CCOC(=O)C(C)Sc1nnc(Cn2nnn(-c3ccc(Cl)cc3)c2=O)o1 (stereo not given),0%,0%,0%,0%,0%,0%,60%,80%,0%,0%,0%,0%,8.3%,inactive,inactive,inactive,inactive,inactive,inactive,0%
O=c1c(Cn2nnn(-c3ccc(Cl)cc3)c2=O)coc2ccccc12,30%,0%,0%,0%,0%,0%,0%,0%,0%,0%,0%,0%,1.7%,inactive,inactive,inactive,inactive,inactive,inactive,100%
O=c1n(Cc2nnc(SCc3cccc(Cl)c3)s2)nnn1-c1ccc(Cl)cc1,70%,60%,0%,0%,50%,40%,0%,0%,30%,50%,40%,0%,2.9%,inactive,inactive,inactive,inactive,inactive,inactive,5.7%
